# Source: PubChem BioAssay (several laboratories)
# Rows were chosen to be rich in hits. Some 2.4% of all compounds tested hit in one or more screens of this group.
# Jurkat NFkB inh: lowers PMA/ionomycin-induced NF-kB signal in Jurkat cells; inhibition, % at 4 µM; AID 435003; 330,000 compounds, 0.53% hits; PMA/ionomycin-induced NF-kB luciferase reporter, luminescence; in the data active means inhibition above about 50%
# NR2E3 ag-1: activates human photoreceptor nuclear receptor NR2E3; Q9Y5X4; GST-NR2E3/biotin-RetCOR TR-FRET, 1536-well; inhibition of corepressor binding, % at 4.78 µM; 320,000 compounds, 0.12% hits;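 active means percent inhibition above the cutoff of mean plus 3 SD of all tested compounds, set per screening campaign, cut at about 20% in these data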;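 further: 0% = DMSO wells and 100% = biotin wells as full block of FRET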
# Target sequence (Q9Y5X4 whole entry, looked up): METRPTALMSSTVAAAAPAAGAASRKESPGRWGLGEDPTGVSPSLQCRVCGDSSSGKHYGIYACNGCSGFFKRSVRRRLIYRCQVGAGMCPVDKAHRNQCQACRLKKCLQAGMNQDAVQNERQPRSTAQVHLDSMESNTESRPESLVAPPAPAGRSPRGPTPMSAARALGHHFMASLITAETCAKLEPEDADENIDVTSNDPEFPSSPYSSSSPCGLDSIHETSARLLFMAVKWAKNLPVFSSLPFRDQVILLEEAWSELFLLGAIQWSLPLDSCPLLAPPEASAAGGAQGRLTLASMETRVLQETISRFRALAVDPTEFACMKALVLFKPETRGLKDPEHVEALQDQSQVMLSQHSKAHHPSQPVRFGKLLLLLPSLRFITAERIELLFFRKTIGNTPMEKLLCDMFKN
#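 Material: NR2E3–RetCOR corepressor complex / Amount: 1.35 nM GST-NR2E3 / Medium: Tris pH 7.5 / Compound: single nominal compound dose of 4.8 µM / Incubation: 5 h at 4 °C / Technique: TR-FRET, Eu(K)-anti-GST donor, streptavidin-D2 acceptor, ex 340, em 617/671 nm / Read-out basis: percent loss of FRET ratio relative to control wells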
# aDG glyco act: alpha-DG glycosylation activation. Pro5-aDG cells, alpha-DG glycosylation AlphaScreen (IIH6); 0% Pro5, 100% B10-LARGE cell signal. activation, % at 10 µM. 360,000 compounds, 0.22% hits. AID 624168;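 active means activation of at least 8% versus controls, or a plate z-score of at least 8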;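 further: Pro5 are CHO cells carrying HIG-tagged alpha-DG that lacks glycosylation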
# 697 NFkB inh: inhibitors of the PMA/ionomycin-induced NF-kB reporter in 697 B cells; AID 435022; 697 B-cell NF-kB luciferase reporter, 16 h; inhibition, % at 4 µM; 330,000 compounds, 0.33% hits; in the data active means inhibition above about 35%
# MPTP block: inhibitors of mitochondrial permeability transition pore; 360,000 compounds, 1.4% hits; isolated mouse mitochondria, Ca2+ swelling absorbance, 30 min; inhibition, % at 10 µM;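 active means inhibition of 50% or more, scaled per plate between neutral and stimulator controls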;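 further: 0% = DMSO wells given calcium and 100% = 1 mM EGTA wells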
# NR2E3 ag-2: human photoreceptor-specific nuclear receptor agonism. Q9Y5X4. 360,000 compounds, 0.35% hits. inhibition of corepressor binding, % at 3.98 µM. CHO-S Gal4-NCOR/VP16-NR2E3 two-hybrid, luciferase;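 active means inhibition above the mean of all tested compounds plus 3 SD, cut at about 70% in these data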;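 further: 0% = DMSO with NR2E3 transfected cells and 100% = cells lacking NR2E3 construct; higher means lower luciferase signal from less NR2E3 corepressor binding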
# NR2E3 ag confirm: confirmation of human NR2E3 agonists. inhibition, % at 3.98 µM. AID 624378. 2,300 compounds, 51% hits. CHO-S mammalian two-hybrid NR2E3-NCOR, luciferase luminescence. shares compounds with NR2E3 ag-2;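 active means average inhibition above a cutoff equal to the mean inhibition of all tested compounds plus one SD, cut at about 70% in these data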;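 further: 0% = DMSO in NR2E3 cells and 100% = DMSO in cells lacking NR2E3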
# VP16 counter: reduces GAL4-VP16 reporter signal in NR2E3 counterscreen; shares compounds with NR2E3 ag-2; CHO-S GAL4-VP16 luciferase reporter, luminescence; inhibition, % at 3.98 µM; 2,300 compounds, 29% hits; AID 624379;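 active means mean inhibition above a cutoff equal to the average over all tested compounds plus one standard deviation, cut at about 70% in these data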;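 further: luciferase from a UAS reporter driven by GAL4-VP16 transactivation; 0% = DMSO with VP16-transfected cells and 100% = DMSO with cells lacking VP16; higher means less reporter light so more repression of VP16 activity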
# Starred values were filed as active, the others as inactive; / = no result shown.
SMILES,Jurkat NFkB inh,NR2E3 ag-1,aDG glyco act,697 NFkB inh,MPTP block,NR2E3 ag-2,NR2E3 ag confirm,VP16 counter
C[C@H]1CN=C(Nc2ccccc2)N1CCc1ccccc1,-10,-5,0,1,1,-4,/,/
CCN(CC(=O)Nc1c(F)cccc1F)C(=O)c1ccc(N2CCOCC2)c([N+](=O)[O-])c1,-32,1,0,5,1,5,/,/
COc1ccc(/C(C)=N/NC(=S)NCc2ccco2)cc1,-8,-1,2,-11,2,48,4,-10
O=Cc1ccccc1-c1cn(CCCOCc2ccccc2)nn1,7,-1,0,14,0,-10,/,/
CC1(C)CC(=O)C2=C(C1)NC1=C(C(=O)c3ccccc31)C2c1cccnc1 (stereo not given),-6,-6,0,-5,1,16,/,/
Cc1ccc(-n2nc3c(=O)n(CCCC(=O)NCc4cccc(F)c4)nc(C)c3c2C)cc1,39,-1,0,17,-1,52,20,39
CCCC1NC(=O)c2cccnc2-n2c1nc1ccc(Cl)cc1c2=O (stereo not given),/,/,0,/,1,-29,/,/
O=C(COc1cccc2ccccc12)Nc1ccc(Cl)cc1C(=O)O,/,1,0,/,38,78*,95*,55
COc1cc(OC)nc(-n2ncc(Br)c(Br)c2=O)n1,/,-2,0,/,1,74*,97*,36
CC(C1CCN(Cc2nc(C3CC3)no2)CC1)N1CCOCC1 (stereo not given),-9,-1,0,-10,-1,-11,/,/
Cc1cnc(NC(=O)c2ccc(OCC3CCCO3)cc2)s1 (stereo not given),-85,0,0,-105,1,-51,/,/
O=S(=O)(Nc1cc(C(F)(F)F)ccc1N1CCOCC1)c1ccccc1,-4,-1,0,11,2,12,/,/
CCOc1ccc(CN2C(=O)c3ccccc3C2=O)cc1C(=O)N1CCC(C(N)=O)CC1,-4,-2,0,-12,0,8,/,/
Cc1cc(NC(=O)CSCCO)no1,-9,-4,0,-11,0,-8,/,/
CCC(C)Sc1ccc([C@@H]2[C@H]3C(=O)N(C)C(=O)[C@H]3[C@]3(C(=O)OC)CCCN23)cc1 (stereo not given in full),-2,/,0,2,1,15,/,/
COc1ccc2[nH]c3c(c2c1)CCN1C(=O)C(CC(=O)NCCCn2ccnc2)C[C@H](C(=O)N2CCCCC2)[C@@]31C (stereo not given in full),/,/,0,0,0,-12,/,/
O=C(O)c1ccc(Nc2ncnc3scc(-c4ccccc4)c23)cc1,12,0,0,28,-1,-15,/,/
Cc1nnc(SC(C)C(=O)Nc2sc3c(c2C#N)CCCC3)[nH]c1=O (stereo not given),3,2,0,4,0,-3,/,/
O=c1cc(CN2CCOCC2)c2ccccc2o1,/,/,0,/,-2,2,/,/
CCC(CC)C(=O)Nc1c2c(nn1-c1ccc(F)cc1)CS(=O)(=O)C2,-2,-1,0,4,0,-21,/,/
CC1Cc2cc(S(=O)(=O)N3CCC(C(=O)N4CCN(c5ccccc5F)CC4)CC3)ccc2N1C(=O)C1CC1 (stereo not given),7,0,0,2,1,74*,46,45
Cc1cc(C)c(OCC(=O)NCC2COc3ccccc3O2)c(C)c1 (stereo not given),-1,1,0,7,0,-7,/,/
CCc1nnc(NC(=O)c2ccc(S(=O)(=O)N3CCCc4ccccc43)cc2)o1,18,-1,1,-3,-15,54,88*,44
S=c1[nH]nc(-c2cc(-c3ccsc3)n[nH]2)n1-c1cccc2ccccc12,2,2,0,-14,2,49,18,-17
Fc1ccc(-c2nc(-c3cccs3)no2)cc1,-136,-1,0,-127,2,-58,/,/
Cc1cccc(N2CCN(S(=O)(=O)c3ccc4c(c3)CC(C)N4C(=O)C3CC3)CC2)c1C (stereo not given),11,-2,0,-10,6,53,59,54
CC(=O)c1ccc(N2CCN(S(=O)(=O)c3ccc4c(c3)CC(C)N4C(C)=O)CC2)cc1 (stereo not given),38,-1,4,-4,11,70*,92*,73*
